Measurements taken from ChEMBL document CHEMBL1772983, “Bioactive sesqui- and diterpenoids from the Argentine liverwort Porella chilensis” (2011).
Active and inactive are the calls of the source. No cut-off for these calls is given here.

What was measured:
[1] = test system: Pseudomonas aeruginosa; test: Inhibition of Pseudomonas aeruginosa ATCC 27853 biofilm formation at 5 ug/ml after 24 hrs using crystal violet staining by spectrophotometry analysis; type: functional; conditions: ATCC 27853, 24 h
Method in brief: (§1)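 ATCC 27853 culture diluted to 10% (v/v) in LB and dosed from DMSO–water (1:1) stocks of 1 or 0.1 mg/mL (10 µL into 190 µL), 8 replicates, vehicle control. After 24 h at 37 °C, liquid discarded and wells washed three times with PBS. Stained with 0.1% crystal violet for 20 min, rinsed with water, dye eluted with absolute EtOH, A540 read. Mean ± SD, Student's t-test.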

[2] = test system: Pseudomonas aeruginosa; test: Antibacterial activity against Pseudomonas aeruginosa ATCC 27853 assessed as growth inhibition at 5 ug/ml by microplate assay; type: functional
Method in brief: (§2)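 Overnight P. aeruginosa ATCC 27853 culture diluted to 10% (v/v) in LB medium. 190 µL of culture plus 10 µL of 1 or 0.1 mg/mL stock in DMSO–water (1:1), giving 50 or 5 µg/mL. 8 replicates; vehicle-only negative control. Incubated 37 °C, 24 h; growth read as OD600. Mean ± SD, Student's t-test, p ≤ 0.05.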

[3] = test system: Pseudomonas aeruginosa; test: Antibacterial activity against Pseudomonas aeruginosa ATCC 27853 assessed as growth inhibition at 50 ug/ml by microplate assay relative to control; type: functional; conditions: read-out: GI; method in brief: as §2
[4] = test system: Pseudomonas aeruginosa; test: Inhibition of Pseudomonas aeruginosa ATCC 27853 biofilm formation at 5 to 50 ug/ml after 24 hrs using crystal violet staining by spectrophotometry analysis; type: functional, organism-based; method in brief: as §1
[5] = test system: Pseudomonas aeruginosa; test: Antibacterial activity against Pseudomonas aeruginosa ATCC 27853 assessed as growth inhibition at 5 to 50 ug/ml after 24 hrs by microplate assay; type: functional, organism-based; method in brief: as §2
[6] = test system: Pseudomonas aeruginosa; test: Inhibition of quorum sensing activity in Pseudomonas aeruginosa ATCC 27853 assessed as N-acylhomoserin lactones production at 5 to 50 ug/ml after 24 hrs by measuring beta-galactosidase activity by spectrophotometry
[7] = test system: Pseudomonas aeruginosa; test: Inhibition of Pseudomonas aeruginosa ATCC 27853 biofilm formation at 16.4 uM after 24 hrs using crystal violet staining by spectrophotometry analysis relative to control; type: functional; conditions: ATCC 27853, 24 h; method in brief: as §1
[8] = test system: Pseudomonas aeruginosa; test: Induction of Pseudomonas aeruginosa ATCC 27853 biofilm formation at 0.6 uM after 24 hrs using crystal violet staining by spectrophotometry analysis; type: functional, organism-based
[9] = test system: Pseudomonas aeruginosa; test: Antibacterial activity against Pseudomonas aeruginosa ATCC 27853 assessed as growth inhibition by microplate assay; type: functional, organism-based; method in brief: as §2
[10] = test system: Pseudomonas aeruginosa; test: Antibacterial activity against Pseudomonas aeruginosa ATCC 27853 assessed as increase in bacterial growth at 5 to 50 ug/ml by microplate assay; type: functional, organism-based; method in brief: as §2
[11] = test system: Pseudomonas aeruginosa; test: Induction of Pseudomonas aeruginosa ATCC 27853 biofilm formation at 50 ug/ml after 24 hrs using crystal violet staining by spectrophotometry analysis relative to control; type: functional; method in brief: as §1
[12] = test system: Pseudomonas aeruginosa; test: Induction of quorum sensing in Pseudomonas aeruginosa ATCC 27853 assessed as N-acylhomoserin lactones production at 50 ug/ml after 24 hrs by measuring beta-galactosidase activity by spectrophotometry
[13] = test system: Pseudomonas aeruginosa; test: Inhibition of quorum sensing activity in Pseudomonas aeruginosa ATCC 27853 assessed as N-acylhomoserin lactones production at 16.4 uM after 24 hrs by measuring beta-galactosidase activity by spectrophotometry; design: scale not given: the % may be the effect or the level left
[14] = test system: Pseudomonas aeruginosa; test: Inhibition of Pseudomonas aeruginosa ATCC 27853 biofilm formation at 5 ug/ml after 24 hrs using crystal violet staining by spectrophotometry analysis relative to control; type: functional; method in brief: as §1
[15] = test system: Pseudomonas aeruginosa; test: Antibacterial activity against Pseudomonas aeruginosa ATCC 27853 assessed as growth inhibition at 5 ug/ml after 24 hrs by microplate assay relative to control; type: functional; conditions: ATCC 27853, 24 h, read-out: GI; method in brief: as §2
[16] = test system: Pseudomonas aeruginosa; test: Antibacterial activity against Pseudomonas aeruginosa ATCC 27853 assessed as increase in bacterial growth at 50 ug/ml by microplate assay relative to control; type: functional; method in brief: as §2
[17] = test system: Pseudomonas aeruginosa; test: Inhibition of Pseudomonas aeruginosa ATCC 27853 biofilm formation at 50 ug/ml after 24 hrs using crystal violet staining by spectrophotometry analysis relative to control; conditions: ATCC 27853, 24 h
[18] = test system: Pseudomonas aeruginosa; test: Inhibition of quorum sensing activity in Pseudomonas aeruginosa ATCC 27853 assessed as N-acylhomoserin lactones production at 5 ug/ml after 24 hrs by measuring beta-galactosidase activity by spectrophotometry
[19] = test system: Pseudomonas aeruginosa; test: Inhibition of quorum sensing activity in Pseudomonas aeruginosa ATCC 27853 assessed as N-acylhomoserin lactones production at 5 ug/ml after 24 hrs by measuring beta-galactosidase activity by spectrophotometry relative to control; design: scale not given: the % may be the effect or the level left

| inhibition [6] | SMILES | inhibition [4] | growth inhibition (GI) [5] | biofilm induction [8] | Activity [10] | other results |
| --- | --- | --- | --- | --- | --- | --- |
|  | O=C(O)c1cn(C2CC2)c2cc(N3CCNCC3)c(F)cc2c1=O [CIPROFLOXACIN] |  |  |  |  | inhibition at 5 µg/mL [1]: 51%; inhibition of growth at 5 µg/mL ([2]; read-out: GI): 73% |
| Active | CC(C)[C@H]1CC[C@]2(C)C[C@]3(O)C(=CC(=O)[C@H]3C)[C@@H](C)CC[C@@H]12 [ANADENSIN] | Active | Active | inactive |  | inhibition of growth at 50 µg/mL [3]: 16%; inhibition at 16.4 µM [7]: 47%; growth inhibition (GI) [9]: Dose-dependent effect |
| Active | C=CC1(O)CC[C@@]2(C)[C@H](C)CC[C@@]2(C)[C@@H]1C (stereo not given in full) | Active | Active | inactive | Active |  |
|  | CC(C)[C@H]1CC[C@]2(C)CC3=C(C(=O)C[C@@]3(C)O)[C@@H](C)CC[C@@H]12 |  |  | inactive |  | Activity [11]: 93%; Activity [12]: Active |
|  | CC1=C2C[C@@]3(C)CC[C@H](C(C)C)[C@@H]3CC[C@H](C)[C@]2(O)CC1=O [FUSICOAURITONE] |  |  | inactive |  | inhibition of growth at 50 µg/mL [3]: 25%; Activity [11]: 105%; Activity [12]: Active; growth inhibition (GI) [9]: Dose-dependent effect |
| Active | C[C@@H]1CC[C@@]2(C)C(=O)c3ccoc3C[C@@]12C | Active | Active | inactive | Active |  |
| 33% | C=C1CC[C@H]2[C@@H]([C@@H]3[C@@H]1CC[C@@]3(C)O)C2(C)C | Active |  | inactive |  | Activity [13]: 33%; inhibition [14]: Active; inhibition at 16.4 µM [7]: 41%; growth inhibition (GI) [2]: Active |
| 80% | CC1(C)[C@@H]2[C@@H]3[C@H](CC[C@@]3(C)O)[C@@](C)(O)CC[C@@H]21 | Active |  | inactive |  | inhibition of growth at 5 µg/mL [15]: 24%; inhibition at 16.4 µM [7]: 37% |
|  | CC1=CC(=O)[C@@H]2[C@@H](C)CC[C@H]3[C@@H](C(C)C)CC[C@]3(C)C[C@@]12O |  |  | inactive |  | Activity [16]: 15%; Activity [11]: 95%; Activity [12]: Active; growth inhibition (GI) [9]: Dose-dependent effect |
|  | CC(=O)OC[C@@]12Cc3occc3C(=O)[C@]1(C)CC[C@H]2C [NORPINGUISONE ACETATE] |  |  | inactive | Active | inhibition at 5 µg/mL ([14]; ATCC 27853, 24 h): 20%; inhibition at 50 µg/mL [17]: 27% |
|  | CC[C@H]1OC(=O)[C@H](C)[C@@H](O[C@H]2C[C@@](C)(OC)[C@@H](O)[C@H](C)O2)[C@H](C)[C@@H](O[C@@H]2O[C@H](C)C[C@H](N(C)C)[C@H]2O)[C@](C)(O)C[C@@H](C)CN(C)[C@H](C)[C@@H](O)[C@]1(C)O |  |  |  |  | inhibition [18]: 76%; Activity [19]: 76%; growth inhibition (GI) [2]: inactive |

| SMILES | inhibition [6] | inhibition [4] | growth inhibition (GI) [5] | biofilm induction [8] | Activity [10] | other results |
| --- | --- | --- | --- | --- | --- | --- |
| COC(=O)[C@@]12Cc3occc3C(=O)[C@]1(C)CC[C@H]2C | inactive |  | inactive | inactive | Active |  |
